Experiments:
HeLa [1] = test: Antiproliferative activity against human HeLa cells assessed as cell survival ratio at 0.1 uM treated 1 hr before 2Gy ionizing radiation measured after 6 to 8 days by DMR clonogenic assay; type: functional
Method in brief: (§1)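 HeLa cells seeded in 6-well dishes, incubated overnight at 37 °C/5% CO2, pre-treated 1 h with vehicle or inhibitor (0.1 or 0.5 μM), then given 2 Gy X-ray IR and held overnight. Medium then replaced without compound and culture continued 6-8 days. Colonies Giemsa-stained and counted automatically. DMR = % survival (vehicle, 2 Gy) / % survival (compound, 2 Gy).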

HeLa [2] = test: Antiproliferative activity against human HeLa cells assessed as cell survival ratio at 0.5 uM treated 1 hr before 2Gy ionizing radiation measured after 6 to 8 days by DMR clonogenic assay; type: functional; method in brief: as §1
[3] = molecular target: DNA-dependent protein kinase catalytic subunit (Homo sapiens, UniProt P78527); test: Inhibition of human DNA-PK using GST-tagged p53N66 as substrate after 1 hr by ELISA-based chemiluminiscence assay
DNA-dependent protein kinase catalytic subunit, sequence (P78527 whole entry): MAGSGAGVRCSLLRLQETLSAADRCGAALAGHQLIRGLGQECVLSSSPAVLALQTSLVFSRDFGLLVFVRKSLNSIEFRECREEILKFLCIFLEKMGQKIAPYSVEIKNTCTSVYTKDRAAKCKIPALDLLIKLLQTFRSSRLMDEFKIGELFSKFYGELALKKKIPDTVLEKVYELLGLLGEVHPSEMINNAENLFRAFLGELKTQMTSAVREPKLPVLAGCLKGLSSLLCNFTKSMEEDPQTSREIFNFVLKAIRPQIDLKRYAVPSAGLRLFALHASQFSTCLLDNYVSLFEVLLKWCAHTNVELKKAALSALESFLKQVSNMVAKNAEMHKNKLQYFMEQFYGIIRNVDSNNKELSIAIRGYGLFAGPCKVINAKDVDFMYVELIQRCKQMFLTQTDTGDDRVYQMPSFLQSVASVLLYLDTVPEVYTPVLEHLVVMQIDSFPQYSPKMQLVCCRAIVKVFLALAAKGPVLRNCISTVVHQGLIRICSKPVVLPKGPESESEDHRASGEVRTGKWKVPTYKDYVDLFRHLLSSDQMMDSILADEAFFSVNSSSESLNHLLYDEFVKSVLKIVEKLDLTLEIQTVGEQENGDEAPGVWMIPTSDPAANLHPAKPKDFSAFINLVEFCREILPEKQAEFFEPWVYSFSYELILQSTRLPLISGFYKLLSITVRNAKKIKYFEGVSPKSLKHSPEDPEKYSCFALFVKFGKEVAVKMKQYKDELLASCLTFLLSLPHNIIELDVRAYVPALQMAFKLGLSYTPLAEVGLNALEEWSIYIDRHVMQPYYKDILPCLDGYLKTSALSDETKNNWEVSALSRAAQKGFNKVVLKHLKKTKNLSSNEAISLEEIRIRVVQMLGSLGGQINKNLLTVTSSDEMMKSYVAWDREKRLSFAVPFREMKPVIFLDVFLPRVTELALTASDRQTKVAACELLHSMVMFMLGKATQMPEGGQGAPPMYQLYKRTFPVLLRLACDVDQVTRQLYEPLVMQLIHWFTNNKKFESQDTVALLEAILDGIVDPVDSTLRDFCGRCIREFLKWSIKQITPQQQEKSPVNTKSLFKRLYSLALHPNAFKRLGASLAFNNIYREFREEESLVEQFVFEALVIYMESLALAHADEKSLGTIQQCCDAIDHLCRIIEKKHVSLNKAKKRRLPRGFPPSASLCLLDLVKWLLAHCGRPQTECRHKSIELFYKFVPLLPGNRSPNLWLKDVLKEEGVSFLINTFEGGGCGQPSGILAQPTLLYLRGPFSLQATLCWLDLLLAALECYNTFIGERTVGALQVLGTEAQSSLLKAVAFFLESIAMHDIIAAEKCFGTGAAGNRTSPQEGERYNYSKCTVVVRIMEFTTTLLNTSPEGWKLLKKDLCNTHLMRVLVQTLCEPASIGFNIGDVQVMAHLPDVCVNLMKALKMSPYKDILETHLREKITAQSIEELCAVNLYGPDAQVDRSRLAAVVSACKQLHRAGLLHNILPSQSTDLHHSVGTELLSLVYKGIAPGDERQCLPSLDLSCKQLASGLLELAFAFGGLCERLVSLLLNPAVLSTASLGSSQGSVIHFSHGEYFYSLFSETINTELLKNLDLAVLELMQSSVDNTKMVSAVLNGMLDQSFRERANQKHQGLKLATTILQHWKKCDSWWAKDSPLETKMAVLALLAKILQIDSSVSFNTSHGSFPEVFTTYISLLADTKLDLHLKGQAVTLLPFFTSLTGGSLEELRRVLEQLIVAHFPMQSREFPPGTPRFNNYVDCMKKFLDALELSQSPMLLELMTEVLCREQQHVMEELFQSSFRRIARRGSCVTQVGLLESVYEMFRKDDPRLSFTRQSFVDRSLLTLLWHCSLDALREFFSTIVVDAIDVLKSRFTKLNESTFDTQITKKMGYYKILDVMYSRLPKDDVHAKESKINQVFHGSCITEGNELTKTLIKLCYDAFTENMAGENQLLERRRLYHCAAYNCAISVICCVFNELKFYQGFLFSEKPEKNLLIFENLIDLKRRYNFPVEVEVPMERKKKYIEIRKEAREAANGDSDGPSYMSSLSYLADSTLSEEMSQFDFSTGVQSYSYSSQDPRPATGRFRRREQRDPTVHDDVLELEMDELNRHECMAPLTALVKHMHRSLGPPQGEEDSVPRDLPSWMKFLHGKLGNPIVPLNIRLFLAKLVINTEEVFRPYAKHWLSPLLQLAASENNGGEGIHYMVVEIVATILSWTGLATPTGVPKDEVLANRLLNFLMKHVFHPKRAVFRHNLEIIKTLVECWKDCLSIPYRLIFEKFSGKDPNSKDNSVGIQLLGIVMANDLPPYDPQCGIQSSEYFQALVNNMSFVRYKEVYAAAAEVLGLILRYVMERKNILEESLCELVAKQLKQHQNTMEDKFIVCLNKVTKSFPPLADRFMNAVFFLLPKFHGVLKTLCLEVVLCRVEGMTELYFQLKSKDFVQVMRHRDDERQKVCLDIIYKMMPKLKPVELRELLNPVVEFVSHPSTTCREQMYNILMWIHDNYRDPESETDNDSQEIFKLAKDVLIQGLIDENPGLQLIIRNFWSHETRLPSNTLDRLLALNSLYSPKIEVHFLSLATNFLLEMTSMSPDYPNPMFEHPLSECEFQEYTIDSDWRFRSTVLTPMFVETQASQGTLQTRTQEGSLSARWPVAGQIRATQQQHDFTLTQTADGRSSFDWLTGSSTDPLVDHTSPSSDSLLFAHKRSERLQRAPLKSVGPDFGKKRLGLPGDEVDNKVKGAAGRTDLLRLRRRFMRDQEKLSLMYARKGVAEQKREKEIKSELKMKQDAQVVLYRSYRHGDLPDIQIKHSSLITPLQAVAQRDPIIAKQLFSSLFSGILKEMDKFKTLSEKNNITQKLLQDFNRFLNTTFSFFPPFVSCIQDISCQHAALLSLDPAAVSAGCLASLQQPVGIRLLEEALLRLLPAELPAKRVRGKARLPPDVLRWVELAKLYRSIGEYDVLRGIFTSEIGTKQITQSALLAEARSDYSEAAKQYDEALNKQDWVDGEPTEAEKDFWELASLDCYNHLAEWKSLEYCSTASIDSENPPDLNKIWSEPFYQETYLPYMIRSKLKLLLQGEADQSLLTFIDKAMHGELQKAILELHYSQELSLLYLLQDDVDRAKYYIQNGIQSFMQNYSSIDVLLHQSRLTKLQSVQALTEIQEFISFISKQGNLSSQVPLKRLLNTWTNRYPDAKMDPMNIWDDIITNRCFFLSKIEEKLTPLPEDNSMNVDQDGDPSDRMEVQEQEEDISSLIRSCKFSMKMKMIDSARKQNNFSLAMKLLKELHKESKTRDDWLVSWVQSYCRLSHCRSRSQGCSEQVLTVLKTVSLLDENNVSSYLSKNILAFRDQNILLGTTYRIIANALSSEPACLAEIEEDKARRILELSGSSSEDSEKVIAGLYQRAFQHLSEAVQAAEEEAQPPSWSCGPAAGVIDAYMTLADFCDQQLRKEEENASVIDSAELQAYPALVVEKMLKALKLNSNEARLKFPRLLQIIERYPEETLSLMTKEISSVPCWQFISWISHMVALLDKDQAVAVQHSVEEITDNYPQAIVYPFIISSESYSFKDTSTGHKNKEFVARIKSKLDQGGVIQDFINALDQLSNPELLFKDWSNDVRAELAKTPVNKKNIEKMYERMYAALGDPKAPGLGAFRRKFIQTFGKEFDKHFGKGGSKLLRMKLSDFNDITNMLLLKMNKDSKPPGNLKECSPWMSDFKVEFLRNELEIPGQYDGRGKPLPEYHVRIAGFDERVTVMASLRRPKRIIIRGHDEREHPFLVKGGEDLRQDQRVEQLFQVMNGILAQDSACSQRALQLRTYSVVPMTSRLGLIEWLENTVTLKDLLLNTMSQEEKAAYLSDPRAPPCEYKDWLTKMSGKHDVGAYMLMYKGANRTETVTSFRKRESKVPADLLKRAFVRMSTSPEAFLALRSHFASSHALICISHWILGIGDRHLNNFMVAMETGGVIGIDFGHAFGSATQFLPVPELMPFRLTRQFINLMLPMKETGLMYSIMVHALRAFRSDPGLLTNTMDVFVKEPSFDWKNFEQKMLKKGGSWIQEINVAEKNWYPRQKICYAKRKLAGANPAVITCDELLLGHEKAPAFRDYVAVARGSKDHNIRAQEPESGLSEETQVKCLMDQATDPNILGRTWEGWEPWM

| IC50 [3] [nM] | SMILES | Ratio (HeLa [1]) | Ratio (HeLa [2]) |
| --- | --- | --- | --- |
| 7 | O=C(CNCCN1CCNC1=O)Nc1ccc(-c2cccc3c(=O)cc(N4CCOCC4)oc23)c2sc3ccccc3c12 | 1.2 | 1.2 |
| 8 | COCCNCCC(=O)Nc1ccc(-c2cccc3c(=O)cc(N4CCOCC4)oc23)c2sc3ccccc3c12 | 2.3 | 5.9 |
| 18 | CN(C)CC(=O)Nc1ccc(-c2cccc3c(=O)cc(N4CCOCC4)oc23)c2sc3ccccc3c12 | 1 | 7.4 |
| 41 | CN1CCCN(CCC(=O)Nc2ccc(-c3cccc4c(=O)cc(N5CCOCC5)oc34)c3sc4ccccc4c23)CC1 | 1.1 | 2.6 |
| 9 | CC(C)N1CCN(CC(=O)Nc2ccc(-c3cccc4c(=O)cc(N5CCOCC5)oc34)c3sc4ccccc4c23)CC1 | 1.7 | 12.9 |
| 61 | C[C@@H]1CN(C(=O)COc2ccc(-c3cccc4c(=O)cc(N5CCOCC5)oc34)c3sc4ccccc4c23)C[C@H](C)O1 | 0.9 | 1 |
| 37 | CC(C)N1CCN(CCC(=O)Nc2ccc(-c3cccc4c(=O)cc(N5CCOCC5)oc34)c3sc4ccccc4c23)CC1 | 1.2 | 3.6 |
| 10 | C[C@@H]1CN(CCOc2ccc(-c3cccc4c(=O)cc(N5CCOCC5)oc34)c3sc4ccccc4c23)C[C@H](C)O1 | 1.1 | 3.2 |
| 49 | CCN1CCCC1CNCCC(=O)Nc1ccc(-c2cccc3c(=O)cc(N4CCOCC4)oc23)c2sc3ccccc3c12 (stereo not given) | 1.2 | 1.7 |
| 6 | O=C(CN(CCO)CCO)Nc1ccc(-c2cccc3c(=O)cc(N4CCOCC4)oc23)c2sc3ccccc3c12 | 1.1 | 1.9 |
| 13 | O=C(CNCCCN1CCOCC1)Nc1ccc(-c2cccc3c(=O)cc(N4CCOCC4)oc23)c2sc3ccccc3c12 | 2 | 7.4 |
| 30 | CCN1CCCC1CNCC(=O)Nc1ccc(-c2cccc3c(=O)cc(N4CCOCC4)oc23)c2sc3ccccc3c12 (stereo not given) | 1.2 | 5.9 |
| 14 | O=C(CNCC1CCCO1)Nc1ccc(-c2cccc3c(=O)cc(N4CCOCC4)oc23)c2sc3ccccc3c12 (stereo not given) | 1.7 | 7.7 |
| 29 | O=C(CCN1CCN(CCO)CC1)Nc1ccc(-c2cccc3c(=O)cc(N4CCOCC4)oc23)c2sc3ccccc3c12 | 1 | 1.2 |
| 6 | O=C(CN1CCN(CCOCCO)CC1)Nc1ccc(-c2cccc3c(=O)cc(N4CCOCC4)oc23)c2sc3ccccc3c12 | 1.6 | 3.2 |
| 30 | O=C(CN1CCCN(CCO)CC1)Nc1ccc(-c2cccc3c(=O)cc(N4CCOCC4)oc23)c2sc3ccccc3c12 | 1.2 | 3.3 |
| 84 | CCN(CC)CC(=O)Nc1ccc(-c2cccc3c(=O)cc(N4CCOCC4)oc23)c2sc3ccccc3c12 | 1.2 | 3.7 |
| 23 | CC(=O)N1CCN(CCC(=O)Nc2ccc(-c3cccc4c(=O)cc(N5CCOCC5)oc34)c3sc4ccccc4c23)CC1 | 0.9 | 1.4 |
| 7 | O=C(CCNCC1CCCO1)Nc1ccc(-c2cccc3c(=O)cc(N4CCOCC4)oc23)c2sc3ccccc3c12 (stereo not given) | 2 | 4.7 |
| 4 | C[C@@H]1CN(CC(=O)Nc2ccc(-c3cccc4c(=O)cc(N5CCOCC5)oc34)c3sc4ccccc4c23)C[C@H](C)O1 | 1.3 | 8.2 |
| 37 | O=C(CCN1CCCCC1)Nc1ccc(-c2cccc3c(=O)cc(N4CCOCC4)oc23)c2sc3ccccc3c12 | 1.9 | 5 |
| 37 | O=C(CCN1CCNCC1)Nc1ccc(-c2cccc3c(=O)cc(N4CCOCC4)oc23)c2sc3ccccc3c12 | 1 | 1.5 |
| 16 | NCCNCC(=O)Nc1ccc(-c2cccc3c(=O)cc(N4CCOCC4)oc23)c2sc3ccccc3c12 | 1.1 | 1.5 |
| 6 | COCCN1CCN(CC(=O)Nc2ccc(-c3cccc4c(=O)cc(N5CCOCC5)oc34)c3sc4ccccc4c23)CC1 | 2.2 | 7.7 |
| 7 | O=C(CN1CCN(c2ccccn2)CC1)Nc1ccc(-c2cccc3c(=O)cc(N4CCOCC4)oc23)c2sc3ccccc3c12 | 1.8 | 9.9 |
| 8 | O=C(CNCCO)Nc1ccc(-c2cccc3c(=O)cc(N4CCOCC4)oc23)c2sc3ccccc3c12 | 1.6 | 6.2 |
| 5 | CC(=O)N1CCN(CC(=O)Nc2ccc(-c3cccc4c(=O)cc(N5CCOCC5)oc34)c3sc4ccccc4c23)CC1 | 1.4 | 4.8 |
| 11 | O=C(CCN1CCCCCC1)Nc1ccc(-c2cccc3c(=O)cc(N4CCOCC4)oc23)c2sc3ccccc3c12 | 3.1 | 8.4 |
| 9 | C[C@@H]1CN(CCC(=O)Nc2ccc(-c3cccc4c(=O)cc(N5CCOCC5)oc34)c3sc4ccccc4c23)C[C@H](C)O1 | 2.4 | 9.3 |

More lines, now with the values behind:

| SMILES | IC50 [3] [nM] | Ratio (HeLa [1]) | Ratio (HeLa [2]) |
| --- | --- | --- | --- |
| O=C(CCNCCN1CCNC1=O)Nc1ccc(-c2cccc3c(=O)cc(N4CCOCC4)oc23)c2sc3ccccc3c12 | 6 | 1.1 | 0.9 |
| CN(C)CCN(C)C(=O)COc1ccc(-c2cccc3c(=O)cc(N4CCOCC4)oc23)c2sc3ccccc3c12 | 53 | 1.4 | 2.1 |
| COc1ccc(CNCC(=O)Nc2ccc(-c3cccc4c(=O)cc(N5CCOCC5)oc34)c3sc4ccccc4c23)cc1 | 38 | 1.4 | 6.8 |
| COc1ccc(CNCCC(=O)Nc2ccc(-c3cccc4c(=O)cc(N5CCOCC5)oc34)c3sc4ccccc4c23)cc1 | 9 | 1.7 | 7.2 |
| O=c1cc(N2CCOCC2)oc2c(-c3ccc(OCCN4CCOCC4)c4c3sc3ccccc34)cccc12 | 8 | 1.5 | 6.4 |
| CC(C)N1CCN(CCOc2ccc(-c3cccc4c(=O)cc(N5CCOCC5)oc34)c3sc4ccccc4c23)CC1 | 3 | 1.6 | 6.3 |
| O=C(COc1ccc(-c2cccc3c(=O)cc(N4CCOCC4)oc23)c2sc3ccccc3c12)N1CCCCC1 | 19 | 1.4 | 5.1 |
| CN(C)CCN(C)CCOc1ccc(-c2cccc3c(=O)cc(N4CCOCC4)oc23)c2sc3ccccc3c12 | 5 |  |  |
| CN1CCN(C(=O)COc2ccc(-c3cccc4c(=O)cc(N5CCOCC5)oc34)c3sc4ccccc4c23)CC1 | 29 | 1.1 | 1.8 |
| CN1CCCN(CCOc2ccc(-c3cccc4c(=O)cc(N5CCOCC5)oc34)c3sc4ccccc4c23)CC1 | 10 | 1.5 | 3.6 |
| CCN(CC)CCOc1ccc(-c2cccc3c(=O)cc(N4CCOCC4)oc23)c2sc3ccccc3c12 | 22 |  |  |
| CN(C)CCN1CCN(CCC(=O)Nc2ccc(-c3cccc4c(=O)cc(N5CCOCC5)oc34)c3sc4ccccc4c23)CC1 | 10 | 1.1 | 1.3 |
| CN(CC(N)=O)C(=O)COc1ccc(-c2cccc3c(=O)cc(N4CCOCC4)oc23)c2sc3ccccc3c12 | 11 | 0.9 | 1.4 |
| O=C(COc1ccc(-c2cccc3c(=O)cc(N4CCOCC4)oc23)c2sc3ccccc3c12)NCc1ccncc1 | 10 | 1 | 1.1 |
| O=C(CNCc1ccncc1)Nc1ccc(-c2cccc3c(=O)cc(N4CCOCC4)oc23)c2sc3ccccc3c12 | 8 | 1.4 | 5.5 |
| CC(=O)N1CCN(C(=O)COc2ccc(-c3cccc4c(=O)cc(N5CCOCC5)oc34)c3sc4ccccc4c23)CC1 | 16 | 1 | 1.6 |
| COC(=O)[C@H](CO)NCCOc1ccc(-c2cccc3c(=O)cc(N4CCOCC4)oc23)c2sc3ccccc3c12 | 2 | 2.9 | 10.5 |
| CN1CCN(CCOc2ccc(-c3cccc4c(=O)cc(N5CCOCC5)oc34)c3sc4ccccc4c23)CC1 | 7 | 3.1 | 5.1 |
| CCN(CC(=O)Nc1ccc(-c2cccc3c(=O)cc(N4CCOCC4)oc23)c2sc3ccccc3c12)Cc1ccncc1 | 8 | 1.5 | 14.1 |
| CN(CCOc1ccc(-c2cccc3c(=O)cc(N4CCOCC4)oc23)c2sc3ccccc3c12)CC(N)=O | 3 | 1.4 | 7.7 |
| O=c1cc(N2CCOCC2)oc2c(-c3ccc(OCCNc4cccnc4)c4c3sc3ccccc34)cccc12 | 2 | 0.9 | 1 |
| O=C(CCN1CCCN(CCO)CC1)Nc1ccc(-c2cccc3c(=O)cc(N4CCOCC4)oc23)c2sc3ccccc3c12 | 42 | 1.2 | 1.1 |
| O=C(CN1CCN(c2ccc(F)cc2)CC1)Nc1ccc(-c2cccc3c(=O)cc(N4CCOCC4)oc23)c2sc3ccccc3c12 | 15 | 1 | 4.9 |
| CCN(CCC(=O)Nc1ccc(-c2cccc3c(=O)cc(N4CCOCC4)oc23)c2sc3ccccc3c12)Cc1ccncc1 | 31 | 1 | 1.6 |

Reference: ChEMBL document CHEMBL2417539, “1-substituted (Dibenzo[b,d]thiophen-4-yl)-2-morpholino-4H-chromen-4-ones endowed with dual DNA-PK/PI3-K inhibitory activity” (J Med Chem, 2013)
